# Cardio protect = modulators protecting cardiomyocytes from myocardial damage; H9c2 cardiomyocytes, H2O2 injury protection, ATPLite, 2 h; protection from H2O2 cell death, % at 20 µM; actives 0.63% (n = 360,000); AID 588492;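 active means compounds giving at least 50% protection of heart cells from peroxide-induced death in the single-dose screen, raw or plate-pattern-corrected value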;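 further: 0% = DMSO wells with peroxide and 100% = DMSO wells without peroxide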
# JMJD2C inh = human JMJD2C demethylase inhibition | Q9H3R0 | GST-JMJD2C(1-420) H3K9me3 demethylation, DELFIA europium | inhibition, % at 2.35 µM | actives 0.069% (n = 330,000);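 active means more than half of a compound's replicate wells show inhibition beyond 50%, single wells judged on their own value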;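 further: signal counts dimethyl H3K9 product captured on neutravidin plate; 0% = median of DMSO wells and 100% = 0.3 times that DMSO median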
# PP5 primary = inhibitors of human protein phosphatase 5 (PP5). actives 0.18% (n = 320,000). inhibition, % at 6.7 µM. P53041. purified PP5c, OMFP substrate fluorescence. AID 1987;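 active means inhibition above the campaign's mean inhibition across all tested compounds plus 3 SD, cut at about 9.5% in these data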;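 further: 0% = DMSO only and 100% = 100 µM cantharidin control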
# pCIP destab = lowers stability of the mouse p/CIP coactivator protein; Q05BA5; F442A p/CIP-EGFP cells, EGFP fluorescence, 16 h; decrease of EGFP signal, % at 10 µM; actives 0.01% (n = 290,000); AID 1984;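 active means EGFP signal decrease of at least 30% at 10 µM or well 3 SD below plate mean, unless failing retest; inactive means the rest, including hits failing retest or dose response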
# Target sequence (Q05BA5 1-1403): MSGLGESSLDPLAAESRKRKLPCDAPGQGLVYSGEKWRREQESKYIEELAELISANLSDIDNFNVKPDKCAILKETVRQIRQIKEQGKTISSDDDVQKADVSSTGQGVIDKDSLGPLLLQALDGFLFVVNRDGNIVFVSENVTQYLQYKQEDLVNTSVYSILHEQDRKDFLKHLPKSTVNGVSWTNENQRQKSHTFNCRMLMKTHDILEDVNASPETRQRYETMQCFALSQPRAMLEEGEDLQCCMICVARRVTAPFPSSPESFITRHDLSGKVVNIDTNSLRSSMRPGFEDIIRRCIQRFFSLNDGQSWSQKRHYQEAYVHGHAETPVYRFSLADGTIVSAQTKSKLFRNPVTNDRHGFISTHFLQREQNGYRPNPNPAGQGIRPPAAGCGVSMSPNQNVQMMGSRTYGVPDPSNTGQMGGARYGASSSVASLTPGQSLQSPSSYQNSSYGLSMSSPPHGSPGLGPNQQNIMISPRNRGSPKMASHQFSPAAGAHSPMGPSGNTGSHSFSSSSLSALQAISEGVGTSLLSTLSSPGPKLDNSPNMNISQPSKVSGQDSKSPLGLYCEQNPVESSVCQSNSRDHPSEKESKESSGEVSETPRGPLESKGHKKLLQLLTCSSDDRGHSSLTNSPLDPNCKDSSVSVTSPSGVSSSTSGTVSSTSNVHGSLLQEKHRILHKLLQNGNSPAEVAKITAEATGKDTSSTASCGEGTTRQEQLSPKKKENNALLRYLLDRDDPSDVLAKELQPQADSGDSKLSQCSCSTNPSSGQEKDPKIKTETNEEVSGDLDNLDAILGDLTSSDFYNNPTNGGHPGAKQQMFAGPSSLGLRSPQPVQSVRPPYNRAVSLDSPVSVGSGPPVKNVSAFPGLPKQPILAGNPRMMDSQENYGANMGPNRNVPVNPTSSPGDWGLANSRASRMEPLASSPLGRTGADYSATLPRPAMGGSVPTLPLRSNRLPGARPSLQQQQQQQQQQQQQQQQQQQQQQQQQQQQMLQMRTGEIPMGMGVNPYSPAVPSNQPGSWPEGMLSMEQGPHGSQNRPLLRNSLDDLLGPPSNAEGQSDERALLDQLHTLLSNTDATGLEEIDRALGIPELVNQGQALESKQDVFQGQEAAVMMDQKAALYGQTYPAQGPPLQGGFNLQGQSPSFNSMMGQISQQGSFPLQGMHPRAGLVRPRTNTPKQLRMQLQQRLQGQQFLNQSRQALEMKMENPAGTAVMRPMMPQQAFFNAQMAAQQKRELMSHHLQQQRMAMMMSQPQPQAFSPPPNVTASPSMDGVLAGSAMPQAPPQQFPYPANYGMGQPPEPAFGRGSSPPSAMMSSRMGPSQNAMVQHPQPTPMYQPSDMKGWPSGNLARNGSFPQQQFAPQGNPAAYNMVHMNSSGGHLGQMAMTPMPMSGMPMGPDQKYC
# Fh CTSL1 inh = cathepsin L1 inhibition, PFM18AAP counter-screen; inhibition, % at 5.96 µM; actives 0.49% (n = 300,000); AID 1906; recombinant F. hepatica cathepsin L1, Z-Leu-Arg-MCA fluorescence;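 active means inhibition above the mean of all tested compounds plus 3 SD, set per screening campaign, cut at about 17% in these data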;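 further: 0% = plate median of test compound wells and 100% = 1 µM Z-Phe-Ala-diazomethylketone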
# T cruzi inh = blocks replication of Trypanosoma cruzi; inhibition, % (concentration not given with the values); actives 1.4% (n = 300,000); T. cruzi beta-gal in NIH3T3, luminescence, 90 h;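 active means mean inhibition across valid replicates above about 55%, limit read from the data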;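 further: signal also drops with host cell toxicity which is not excluded here; 0% = plate median of DMSO wells and 100% = zero luminescence signal; higher percent means less beta-gal luminescence so fewer parasites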
#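 Material: NIH/3T3 host cells with β-galactosidase reporter T. cruzi; Input: 5,000 host fibroblasts per well; Medium: DMEM, 2% fetal bovine serum; Compound: 50 nL DMSO compound solution per well; Schedule: 3 h host attachment, then at least 90 h co-culture; Detection: luminescent β-galactosidase signal after 60 min lysis.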
# The depositor's hits bear a star; ? = inconclusive; / = no result given. Compounds with a hit are over-represented: about 2.4% of the library has one in this group of screens.
SMILES,Cardio protect,JMJD2C inh,PP5 primary,pCIP destab,Fh CTSL1 inh,T cruzi inh
CC1CCCN(C(=O)COC(=O)Cc2ccc(Cl)cc2)C1 (stereo not drawn),-0.2,-2.0,2.2,3.4,-4.2,-4.6
Cc1nn(-c2ccccc2)c(N2CCCC2)c1/C=N/Nc1ccc(S(=O)(=O)Nc2ccccc2)cc1[N+](=O)[O-],-7.0,0.5,-0.1,-7.8,4.6,52.9
Cc1cc(Cl)c2oc(C(=O)N3CCN(c4ccncc4)CC3)c(C)c2c1,-16.1,-7.5,0.2,-11.5,0.7,60.5*
COc1ccc(CNC(=O)c2cc(S(=O)(=O)N3CCCCC3)ccc2Cl)cc1OC,-10.8,2.1,/,/,/,/
Cc1nn(-c2ccccc2)c(N2CCCC2)c1/C=N/n1cnc2scc(-c3ccccc3)c2c1=O,61.5*,12.7,0.3,11.5,3.2,36.2
COc1ccccc1NS(=O)(=O)c1ccc(N/N=C/c2c(C)nn(-c3ccccc3)c2N2CCCC2)c([N+](=O)[O-])c1,2.5,-5.3,2.8,-3.6,-4.7,66.5*
Oc1c(Cl)cc(Cl)cc1C=Nc1ccc2c(c1)OCCO2,72.0*,10.3,4.1,-7.5,-0.9,-5.3
O=C(NCc1cccnc1)c1ccc(-c2cc(Cl)ccc2Cl)o1,-0.4,-1.0,3.3,2.9,1.4,56.3*
CCCCN(CC)CCCNC(=O)c1cn(-c2ccc(OC)cc2)c(=O)c2ccccc12,2.5,-14.1,-4.2,-6.7,-1.6,58.2*
COc1ccc(Br)cc1/C=N/n1c(C)nc2ccccc2c1=O,-2.4,-16.7,/,-13.9,/,-0.5
CC[C@H](C)C(C(=O)N1CCN(C(=O)OC(C)(C)C)CC1)n1cc(C(Cc2ccc(O)cc2)NC(=O)OC(C)(C)C)nn1 (stereo partly drawn),50.6*,-0.2,-0.8,0.1,-2.5,-4.1
O=C(N/N=C\c1ccc(Cl)s1)c1ccc(Cn2cccn2)o1,3.6,-31.1,-3.6,4.1,9.9,-15.2
CC1CCN(CCCOc2ccc(Cl)cc2Br)CC1,-0.2,-6.0,1.2,10.5,-1.3,16.2
O=C(O)CS(=O)(=O)c1ccc(Oc2ccc(S(=O)(=O)CC(=O)O)cc2)cc1,/,4.4,2.7,-0.2,-2.1,0.0
Cc1ccc(N=Cc2cc(Cl)cc(Cl)c2O)nc1,65.4*,12.7,2.0,-1.5,-3.5,-4.9
O=C(O)CN1C(=O)COc2ccc(S(=O)(=O)N3CCCCCC3)cc21,-1.1,26.9,-0.8,-3.0,-0.8,-21.5
Clc1ccc(-c2cn(-c3ccc(Cl)cc3)c3[n+]2CCCCC3)cc1,-13.1,2.1,-0.1,-7.5,4.8,31.4
CCCCNC(=O)c1cn(-c2ccc(OCC)cc2)c(=O)c2cc(OC)c(OC)cc12,65.4*,6.6,3.1,-3.7,-4.2,3.1
COc1ccc2nc(N(CCN(C)C)C(=O)c3ccc4c(c3)OCCO4)sc2c1,8.0,9.2,4.2,0.4,0.1,64.5*
Cc1ccc(/C=N/NC(=S)N2CCOCC2)cc1,-2.2,-3.1,5.5,4.3,27.6*,22.5
C/C(=N\NC(N)=S)C12CC3CC(CC(C3)C1)C2,-7.9,12.3,-0.5,3.9,18.1*,50.4
CCOc1ccc(OCCC(=O)OCC(=O)Nc2ccc(Cl)cn2)cc1,-4.2,5.4,1.0,/,-12.5,-2.3
Cc1ccc(/C=N/NC(=O)c2c(C)nc3ccc(Br)cn23)cc1,10.7,-5.8,-2.0,-15.1,2.7,-10.1
Cc1cc(N2CCN(C)CC2)nc2ccc(NC(=O)c3ccccc3F)cc12,7.0,-1.6,-0.1,2.6,-1.1,65.3*
Cc1cccc(Nc2c([N+](=O)[O-])cc(C(=O)N3CC(=O)Nc4ccccc43)cc2[N+](=O)[O-])c1,8.1,10.7,-1.6,3.3,3.4,83.9*
SMILES,Cardio protect,JMJD2C inh,PP5 primary,pCIP destab,Fh CTSL1 inh,T cruzi inh
COCCCNc1nc2cc(OC)c(OC)cc2c2nc(-c3ccccc3)nn12,56.4*,9.0,2.5,-11.3,4.5,-2.3
Cc1ccccc1N1CCN(Cc2c[nH]c3ccccc23)CC1,-3.0,5.7,1.0,-4.8,-1.7,60.2*
O=C(COC(=O)/C=C/c1ccccc1[N+](=O)[O-])Nc1ccc2[nH]c(=O)[nH]c2c1,9.9,13.8,/,/,/,/
CCOc1ccc(S(=O)(=O)N2CCOCC2)cc1NC(=O)CSCc1c(C)noc1C,-2.1,1.9,0.7,/,-12.0,2.7
COc1cc(C(=O)Nc2ccc3c(c2)N(C(=O)CCN(C)C)c2ccccc2CC3)cc(OC)c1OC,9.0,2.1,2.0,-3.9,-0.6,78.7*
CCc1ccc(C(=O)CN2C(=O)NC3(CCc4ccccc43)C2=O)cc1 (stereo not drawn),-4.1,/,3.8,/,/,/
O=C(NCCC(=O)N1CCN(Cc2c(F)cccc2Cl)CC1)c1ccc(Cl)cc1,-5.0,5.8,1.6,/,/,/
CCc1cccc(C)c1NC(=O)c1ccccc1,-0.7,-7.2,-2.3,4.6,1.9,10.9
COc1ccc(C(=O)N[C@H](C(=O)Nc2cccc(S(=O)(=O)N3CCOCC3)c2)C(C)C)cc1,-3.1,/,/,/,/,/
CCC(CC)CC1CN2CCc3cc(OC)c(OC)cc3C2CC1(O)CC (stereo not drawn),-17.9,/,/,/,/,/
CCCN(Cc1cc2cc(C)ccc2[nH]c1=O)C(=O)c1cccc([N+](=O)[O-])c1,3.1,-1.8,3.5,2.1,18.6*,7.1
CCOC(=O)C1CCCN(C2CCN(Cc3nc(-c4ccccc4)no3)CC2)C1 (stereo not drawn),-1.0,-35.1,0.2,4.9,-2.4,69.8*
COc1cc(CNCCCN2CCOCC2)cc(Br)c1OCc1ccc(Cl)cc1,-12.1,-13.2,-0.6,-10.1,0.7,59.2*
CNCCCOc1cccc(OC(C)C)c1,4.3,?,0.5,-8.2,-2.8,22.7
CC1(C)Cc2cccc(OCC(=O)Nc3cccnc3)c2O1,0.9,6.9,-0.5,-11.6,-2.5,-6.8
Clc1cc(Br)ccc1OCCOCCN1CCCC1,2.7,16.6,0.2,3.3,-1.5,59.5*
CCN(C(=O)c1ccccc1)c1ccc([N+](=O)[O-])cc1,-1.0,-0.3,-3.1,-4.6,-2.3,-1.3
Cc1ccc(C)c(S(=O)(=O)N(C(=O)c2ccncc2)c2ccc(OC(=O)c3ccncc3)cc2)c1,53.1*,-5.3,-1.5,-1.0,-8.9,6.0
Cc1cc(/C=N/NC(N)=S)c(C)n1-c1ccc(Cl)cc1,-8.4,5.3,0.3,18.1,17.1*,24.7
COc1ccc(/C=N/Nc2cc(C)nc3ccccc23)cc1,-18.9,-1.6,3.3,-2.6,-2.4,64.1*
CC(C)OC(=O)CCCCCN1C(=O)CSC1=S,-15.3,0.4,4.1,3.8,-0.2,56.1*
Cc1ccc(-n2c(=O)c3c4c(sc3n3c(=S)[nH]nc23)CCC4)cc1,-3.1,4.4,-1.5,-4.9,1.9,6.4
O=C(Nc1ccccc1Cl)c1ccc2nccnc2c1,-14.1,-3.0,2.2,-1.7,2.1,-0.9
COC(=O)CNC(=O)C(NC(=O)OCc1ccccc1)C(C)C (stereo not drawn),17.7,-1.1,4.2,-4.8,15.4,5.6
COC(=O)Cn1cnc2c(nnn2-c2cccc(OC)c2)c1=O,1.5,-6.9,0.2,-9.3,-2.5,0.3
